Screens from PubChem BioAssay.
An excerpt weighted towards active compounds, which were near 2.4% of everything screened.
HGIII-sPLA2 inh = Blocks human group III sPLA2 activity. inhibition, % at 12.2 µM. QFRET BODIPY PC-A2 liposome hydrolysis, fluorescence. 0.56% of 370,000 active;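 active means inhibition above mean plus 3 SD of compounds lying within the high and low control bounds, cut at about 19% in these data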;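 further: 0% = median of test compound wells and 100% = no enzyme DMSO wells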
IMP-1 inh = inhibitors of Pseudomonas aeruginosa IMP-1 metallo-beta-lactamase | AID 1556 | inhibition, % at 5.6 µM | 0.45% of 290,000 active | purified IMP-1, nitrocefin hydrolysis, epi-absorbance fluorescence;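 active means inhibition above the mean plus 3 SD of all compounds in the same screening run, cut at about 4.5% in these data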;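 further: 0% = IMP-1 with DMSO and 100% = DMSO wells lacking enzyme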
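Material – recombinant IMP-1 enzyme, purified · Amount – IMP-1 0.2 nM before substrate addition · Medium – HEPES buffer pH 7.1 with ZnSO4 and Brij 35 · Timing – 25 °C, 15 min preincubation, 25 min reaction · Measured by – plate fluorescence quenching by hydrolysis product, ex 480/em 530 nm · Read-out – percent enzyme inhibition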
VIM-2 inh = blocks Pseudomonas aeruginosa VIM-2 metallo-beta-lactamase; purified VIM-2, nitrocefin hydrolysis, epi-absorbance fluorescence; inhibition, % at 5.6 µM; 0.89% of 290,000 active; AID 1527;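 active means inhibition above the mean of all tested compounds plus 3 SD, cutoff set per screening run, cut at about 7.5% in these data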;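 further: red hydrolysis product quenches plate fluorescence so inhibitors raise well fluorescence; 0% = enzyme with DMSO and 100% = DMSO without enzyme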
PfM18AAP inh-1 = blocks P. falciparum M18 aspartyl aminopeptidase; recombinant PfM18AAP, H-Glu-NHMec fluorogenic cleavage; 1.2% of 290,000 active; AID 1822; inhibition, % at 7.35 µM;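 active means inhibition above the campaign mean inhibition over all tested compounds plus 3 SD, cut at about 28% in these data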;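 further: 0% = plate median of test compound wells and 100% = 2 mM ZnCl2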
PfM18AAP inh-2 = PfM18AAP inhibition, confirmation; inhibition, % at 7.35 µM; recombinant PfM18AAP, H-Glu-NHMec fluorogenic cleavage; shares compounds with PfM18AAP inh-1; 28% of 2,400 active;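 active means mean inhibition over replicate wells above the hit cutoff set for the earlier primary screen, cut at about 29% in these data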;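 further: 0% = median of test compound wells and 100% = 2 mM ZnCl2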
CTSL1 confirm = Cathepsin L (human) inhibition, confirmation. AID 2178. 2,400 tested, under 10 active. purified cathepsin L1, Z-Leu-Arg-MCA fluorescence. inhibition, % at 5.96 µM. shares compounds with PfM18AAP inh-1;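 active means average inhibition across replicates above the hit cutoff set in the earlier primary screen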;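 further: 0% = median of test compound wells and 100% = Z-Phe-Ala-diazomethylketone 1 µM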
Target sequence (P07711 whole entry, looked up): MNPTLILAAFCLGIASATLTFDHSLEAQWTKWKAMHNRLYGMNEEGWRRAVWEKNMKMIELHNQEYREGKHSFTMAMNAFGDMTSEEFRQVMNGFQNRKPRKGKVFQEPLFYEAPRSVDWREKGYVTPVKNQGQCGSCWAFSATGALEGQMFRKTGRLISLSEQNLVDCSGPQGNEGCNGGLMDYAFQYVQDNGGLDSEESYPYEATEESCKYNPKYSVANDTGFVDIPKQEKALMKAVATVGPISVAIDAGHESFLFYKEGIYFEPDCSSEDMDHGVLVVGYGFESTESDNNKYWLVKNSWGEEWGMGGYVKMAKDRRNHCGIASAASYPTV
Active calls of the source: *; x = no result given.

SMILES	HGIII-sPLA2 inh	IMP-1 inh	VIM-2 inh	PfM18AAP inh-1	PfM18AAP inh-2	CTSL1 confirm
O=C(NNc1ccc([N+](=O)[O-])cc1)c1ccccc1Cl	3	-3	-1	50*	21	0
O=C(NNc1ccc([N+](=O)[O-])cc1)c1ccccc1F	0	-2	-1	39*	16	9
C/C(=N/NC(=O)c1cc(O)c(O)c(O)c1)c1ccc([N+](=O)[O-])cc1	13	-2	-2	50*	12	2
CC(C)c1ccc(N2C(=O)C(Cl)=C(N3CCOCC3)C2=O)cc1	-3	-1	-3	38*	-28	-1
Cc1ccn2c(C(=O)NNC(=O)Nc3ccc(Cl)cc3)c(C)nc2c1	10	-2	-4	64*	48*	-4
CC(C)/C=C(/C(=O)c1ccc(Cl)cc1Cl)n1cncn1	-25	-3	-2	49*	5	1
COc1ccc(/C=C2\SC(=O)N(CC(=O)NCCC(C)C)C2=O)cc1OC	0	-1	-4	11	x	x
Cc1ccc(C)c(NC(=O)C2CCCN(S(=O)(=O)c3ccc4[nH]c(=O)ccc4c3)C2)c1 (centres undefined)	7	-5	-1	2	x	x
COc1ccc2c(c1)-c1c(sn(-c3ccccc3)c1=S)C(C)(C)N2	18	-2	1	3	x	x
COc1ccc(O)c(/C=N/c2sc(C)c(C)c2C#N)c1	4	0	-5	42*	-23	-1
O=C(Nn1cnnc1)C1Cc2ccccc2CN1S(=O)(=O)c1ccc(F)cc1 (centres undefined)	4	-5	-3	39*	33*	-3
CCCC/C(C)=N/NC(=O)CN(c1ccc(Br)cc1)S(=O)(=O)c1ccccc1	6	-2	-3	3	x	x
O=C(CSc1nnc(-c2cccc(F)c2)o1)Nc1nncs1	1	-1	-1	50*	-32	-3
CCc1nnc(NC(=O)CCC(=O)N2CCN(c3cccc(Cl)c3)CC2)s1	-11	-3	-1	-7	x	x
COCCSc1ccccc1C(=O)NCCCn1ccnc1	3	-8	0	36*	-25	-1
CCOC(=O)N1CCN(S(=O)(=O)c2ccc(C(=O)NNc3nc4cc(C)cc(C)c4s3)cc2)CC1	x	-5	-4	15	x	x
COc1ccc(NC(=S)Nn2cnnc2)cc1OC	8	-1	3	79*	76*	0
O=C(CN1C(=O)NC2(CCCCC2)C1=O)N1CCN(S(=O)(=O)c2ccc(F)c(F)c2F)CC1	2	x	x	x	x	x
O=C(c1ccc(Cl)cc1)c1c[nH]cc1-c1ccccc1	-8	4.5*	2	37*	-43	1
Oc1ccc(O)c(Cc2nc3ccccc3[nH]2)c1	-1	-3	-4	44*	71*	-6
COc1cccc(C(=S)N2CCCC2)c1OC	1	-3	-1	39*	-19	-2
CCOC(=O)c1cnc2ccc(C(=O)OC)cc2c1NCCN1CCOCC1	-7	-4	-6	3	x	x
CC(C)(C)c1nnc(N/N=C/c2ccc(Br)cc2)n(N)c1=O	7	-1	-3	43*	-38	2
COc1ccc(CN(C(=O)Cc2cccs2)C(C(=O)NC2CCCC2)c2ccncc2)cc1 (centres undefined)	7	-1	-1	3	x	x
O=C(COc1ccc2c(-c3ccccc3)cc(=O)oc2c1)Nc1cccnc1	5	-2	-1	0	x	x
SMILES	HGIII-sPLA2 inh	IMP-1 inh	VIM-2 inh	PfM18AAP inh-1	PfM18AAP inh-2	CTSL1 confirm
C[C@H](O)c1[nH]c2cc(F)ccc2c1[C@H](C)O	2	2	0	10	x	x
O=C(NNc1ccc([N+](=O)[O-])cc1)Nc1ccccc1	8	-2	-1	55*	32*	1
O=C(c1ccc(=O)[nH]c1)N1CCN(S(=O)(=O)c2cc(C(F)(F)F)ccc2Cl)CC1	2	-3	-3	-3	x	x
Cc1ccsc1/C=c1\sc2ncnn2c1=O	-3	-1	2	87*	55*	4
Oc1[nH]c2ccccc2c1N=Nc1ccccn1	5	x	x	x	x	x
O=C(COc1ccc2c(c1)OCO2)Nc1nnc(Cc2ccccc2)s1	6	-2	-3	38*	-18	-5
O=C(Nc1ccc(Cl)c(Cl)c1)c1ccccc1	-2	x	x	x	x	x
O=c1[nH]nc(SCCS(=O)(=O)c2ccc(F)cc2)n1-c1ccccc1	3	-1	-1	0	x	x
Cc1ccc(C)c(S(=O)(=O)Nc2ccc(O)c(Sc3ncn[nH]3)c2)c1	-97	-2	-3	39*	15	1
O=C(NNS(=O)(=O)c1ccc([N+](=O)[O-])cc1)c1ccc([N+](=O)[O-])cc1	3	0	-3	35*	15	-7
COc1ccc(-n2c(O)c(C=Nc3ccccc3)c3ccccc3c2=O)cc1	0	-3	-2	6	x	x
C=CCNC(=O)c1onc(CS(=O)(=O)c2cc(C)cc(C)c2)c1C(=O)NCC=C	-1	x	x	x	x	x
O=C(CCN1C(=O)c2ccccc2C1=O)Nn1cnnc1	6	-1	2	45*	46*	-3
C[C@H](c1ccccc1)N1C[C@@H](COCc2ccccc2)Oc2cc(N3CCC[C@H]3CO)ccc2S1(=O)=O	0	x	x	x	x	x
O=C(CSc1ncn[nH]1)Nc1c(Br)cc([N+](=O)[O-])cc1Br	-22	-5	-2	50*	23	-13
Cc1ccc(C(C(=O)NC2CCCC2)N(C(=O)CCC(=O)Nc2cc(C)on2)c2ccccc2)cc1 (centres undefined)	-1	-2	-3	-3	x	x
O=C(/C=C1\NC2(CCCC2)Cc2ccccc21)C(=O)N/N=C/c1ccc(O)c(O)c1	-8	-5	-2	64*	37*	2
COc1ccc2oc(=O)c(-c3nnc(NCc4ccco4)s3)cc2c1	1	3	1	40*	-27	2
C=CCn1c(CCSCc2ccc(OC)c(C)c2)n[nH]c1=S	14	-4	-1	14	x	x
O=C(NNc1cc(C(F)(F)F)ccc1Cl)c1ccc(=O)[nH]c1	12	-1	0	44*	19	2
O=C(OCC#CCSc1nnc(-c2cccc3ccccc23)o1)C1CCCC1	-8	x	x	x	x	x
CCN(CC)C(=O)C1=C(C)N(CCCOC)C(=O)C(CC(=O)NCc2cccs2)C1 (centres undefined)	8	x	x	x	x	x
CC(C)C1NC(C(=O)O)Cc2c1[nH]c1ccccc21 (centres undefined)	-1	0	0	37*	29*	-1
CCOC(=O)c1csc(NC(=O)C2CCCN(S(=O)(=O)c3cc(OC)ccc3OC)C2)n1 (centres undefined)	-15	x	x	x	x	x
CC(C)(C)c1ccc(S(=O)(=O)O/N=C2/CCCCC2c2ccc([N+](=O)[O-])cc2[N+](=O)[O-])cc1 (centres undefined)	2	-3	-4	38*	-28	2
C[C@H](CO)N1C[C@H](C)[C@@H](CN(C)S(=O)(=O)c2ccc(C#N)cc2)OCc2cn(nn2)CCCC1=O	5	x	x	x	x	x
CCN(CCCNC(=O)C1CCN(S(=O)(=O)c2cnc[nH]2)CC1)c1cccc(C)c1	-25	-7	-2	51*	-34	-1
CCOC(=O)CCC(NC(=O)CCC(=O)NC(CCC(=O)OCC)C(=O)OCC)C(=O)OCC (centres undefined)	11	-1	-3	1	x	x
